# Assay outcomes as filed in PubChem.
# An excerpt weighted towards active compounds, which were near 3.7% of everything screened.
# HCV NS3 hel inh – HCV NS3 helicase inhibition; inhibition, % at 10.9 µM; NS3 helicase DNA unwinding, Cy5 molecular beacon fluorescence; hit rate 0.56% among 290,000;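 active = inhibition above the mean of all tested compounds plus 3 SD, set per campaign, cut at about 35% in these data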;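 also: 0% = DMSO wells and 100% = thioflavine S control wells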
#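 Assay system – hepatitis C virus NS3 helicase domain fragment enzyme · Buffer or medium – MOPS pH 6.5, MgCl2, DTT, Tween20, BSA · Reagent – Cy5/quencher beacon DNA duplex and ATP to start · Compound – single 10.9 µM dose · Timing – 1 h at 25 °C · Technique – Cy5 beacon fluorescence read at start and 1 h · Measure – % inhibition of unwinding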
# TAAR1 antag – antagonists of human TAAR1. CHO RD-HGA16 TAAR1, Fluo-8 calcium fluorescence, antagonist. Q96RJ0. inhibition, % at 3 µM. AID 624466. hit rate 1.5% among 360,000;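 active = inhibition above a per-plate cutoff, the mean inhibition of test compounds on that plate plus 3 SD, cut at about 49% in these data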;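 also: 0% = DMSO plus EC80 beta-PEA response and 100% = DMSO alone without agonist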
# Target sequence (Q96RJ0 whole entry, looked up): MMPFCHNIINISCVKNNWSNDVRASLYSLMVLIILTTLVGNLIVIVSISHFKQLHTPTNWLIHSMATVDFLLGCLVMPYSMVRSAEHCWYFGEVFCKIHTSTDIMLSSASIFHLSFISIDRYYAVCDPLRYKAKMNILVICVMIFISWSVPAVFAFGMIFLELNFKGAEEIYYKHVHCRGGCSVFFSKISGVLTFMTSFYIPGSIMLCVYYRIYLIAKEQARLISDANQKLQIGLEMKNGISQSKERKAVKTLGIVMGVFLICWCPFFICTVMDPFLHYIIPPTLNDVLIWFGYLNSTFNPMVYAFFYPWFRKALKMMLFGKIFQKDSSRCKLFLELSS
#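 System: RD-HGA16 CHO cells with stable hTAAR1 and Gα16 | Probe or stimulus: EC80 β-phenethylamine stimulus | Dosing: 3 µM, single point | Times: Dye loading 75 min at 37 °C, then 30 min room temperature | Measured by: Fluo-8 calcium-sensitive fluorescence | Read-out basis: % inhibition of agonist calcium response | Replicates: n of 1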
# rCAG RNA binder – binds r(CAG) RNA repeats; r(CAG) RNA repeat, TO-PRO-1 dye displacement fluorescence; hit rate 1.3% among 370,000; inhibition, % at 3 µM;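 active = inhibition above the plate cutoff, the mean of all test compounds on that plate plus 3 SD, cut at about 35% in these data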;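 also: 0% = DMSO alone and 100% = 100 µM mitoxantrone as full dye displacement; higher means more dye released from RNA so lower well fluorescence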
# core dimer inh – HCV core protein dimerization inhibition; hit rate 0.33% among 300,000; TR-FRET GST/Flag-core106 dimerization, 1536-well; inhibition, % at 5 µM;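 active = inhibition above the mean of all tested compounds plus 3 SD, set per screening campaign, cut at about 45% in these data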
#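 assay system = GST-tagged and Flag-tagged HCV core protein residues 1-106 | controls = unlabelled core106 and no-GST-core106 wells | incubation = compound-protein-antibody incubation 4 h at 22.5 °C | probe or stimulus = Eu donor and XL665 acceptor anti-tag antibodies | read-out = % inhibition based on acceptor/donor emission ratio | signal = TR-FRET 671 and 617 nm emission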
# TAAR1 ag – human TAAR1 agonism; hit rate 0.99% among 360,000; AID 624467; activation, % at 3 µM; CHO RD-HGA16 TAAR1, Fluo-8 calcium fluorescence; vehicle wells 0%, saturating PEA agonist 100%;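 active = activation above the mean activation of all test compounds in the run plus 3 SD, cut at about 38% in these data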
#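 System: CHO-derived RD-HGA16 cells with stable Gα16 and human TAAR1. Times: 17-24 h plating, Fluo-8 75 min 37 °C, 30 min RT. Measured by: calcium-sensitive Fluo-8 signal, excitation 470-495, emission 515-575 nm. Read-out basis: % activation relative to PEA EC100 response. Control set: DMSO and PEA EC100. Repeats: no replicates (n 1).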
# NS3 helicase cf – confirmation of Hepatitis C virus NS3 helicase inhibitors | AID 1943 | hit rate 31% among 1,600 | shares compounds with HCV NS3 hel inh | NS3 helicase DNA unwinding, Cy5 molecular beacon fluorescence | inhibition, % at 10.9 µM;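 active = inhibition above the mean of all tested compounds plus 3 SD, cutoff set per campaign, cut at about 36% in these data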
# FID counter trip – displaces DNA intercalator in HCV helicase counter-screen; shares compounds with HCV NS3 hel inh; DNA fluorescent intercalator displacement, fluorescence; inhibition, % at 7.9 µM; hit rate 4% among 1,600; in the data active = inhibition above about 37%;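 also: 0% = vehicle and 100% = reference compound; higher means more displacement of ethidium bromide from the DNA hairpin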
# FID counter DR – displaces fluorescent intercalator from DNA, HCV helicase counter-screen. shares compounds with HCV NS3 hel inh. fluorescent intercalator displacement from DNA, fluorescence. IC50, µM. 120 tested, under 10 active. AID 2172; call rule not given here
# An asterisk follows results filed as active; / = no result given.
SMILES,HCV NS3 hel inh,TAAR1 antag,rCAG RNA binder,core dimer inh,TAAR1 ag,NS3 helicase cf,FID counter trip,others
CC1=NN(c2ccccc2)C(=O)C1C=Nc1ccc(N(C)C)cc1 (stereo not drawn),44*,-19,9,-7,8,-1,1,
CCOc1ccc(NCc2cc3cc(OC)ccc3[nH]c2=O)cc1,43*,-32,13,-6,0,12,-6,
Cc1cc(C)nc(N2CCC(C(=O)N(C)CCc3ccccn3)CC2)n1,/,/,0,/,/,/,/,
COc1cc(Br)c(-c2sc(Nc3ccccc3)n[n+]2-c2ccc(F)cc2)cc1OC,45*,4,7,-35,13,13,-5,
Clc1cccc(-c2sc(Nc3ccccc3)n[n+]2-c2ccccc2)c1Cl,69*,22,11,-12,6,9,20,
O[C@H](COc1ccc(Cl)cc1)CN1CCC(C(O)(c2ccccc2)c2ccccc2)CC1,/,/,0,/,/,/,/,
COC(=O)C1CN(C2CCCC2)CCS(=O)(=O)N1Cc1cn(Cc2ccc(OC)cc2)nn1 (stereo not drawn),/,/,-1,/,/,/,/,
Cc1cccc(OCC(=O)N/N=C/C=C/c2ccco2)c1,43*,14,21,28,-1,-7,4,
Cc1c(NC(=O)C2CCCN(S(=O)(=O)c3ccc(C(C)(C)C)cc3)C2)c(=O)n(-c2ccccc2)n1C (stereo not drawn),/,/,-1,/,/,/,/,
Cn1c2ccccc2c(=O)c2ccc(-c3ccc4c(c3)OCO4)cc21,43*,18,20,20,5,7,2,
COc1ccc(NC(=O)c2cc(-c3ccco3)nc3ccccc23)cc1S(=O)(=O)N1CCOCC1,54*,45,34,81*,19,73*,14,
CCCCC1=CC2=C(c3ccco3)C(=O)C(C)(OC(=O)c3ccc(OC)cc3)C(=O)C2=CN1Cc1ccccc1 (stereo not drawn),/,-4,3,15,4,/,/,
Nn1c(SCc2cccc3ccccc23)nnc1-c1cc(-c2ccc(Cl)cc2)n[nH]1,/,/,7,/,/,/,/,
CC(C)CNC(=O)C1CSCCS(=O)(=O)N1Cc1ccccc1 (stereo not drawn),/,/,-1,/,/,/,/,
Cc1ccc(-n2cccc2/C=C2\C(=N)N3N=C(C(C)C)SC3=NC2=O)cc1,42*,-5,24,21,6,35,-28,
O=C(Cc1c(F)cccc1Cl)Nc1ccc(S(=O)(=O)Nc2nccs2)cc1,4,-11,16,3,4,/,/,
CCOC(=O)c1ccccc1NC(=O)Nc1ccc(OC)c(OC)c1,-7,13,-3,-7,-1,/,/,
CCCC(NC(=O)COc1cc2c(c3oc(=O)c(C)c(C)c13)CCC(C)(C)O2)C(=O)O (stereo not drawn),55*,-8,20,-2,1,0,-2,
CCCCCCN1CCS(=O)(=O)N(Cc2ccc(Cl)cc2)C(C(=O)OC)C1 (stereo not drawn),/,/,-1,/,/,/,/,
O=C1NC(c2ccccc2)CCO1 (stereo not drawn),56*,8,-2,0,7,-10,13,
Cc1cc2nc3c(=O)n(CCc4ccccc4)c(=O)[nH]c3nc2cc1N,38*,43,-165,-3,39*,6,9,
CC(=O)c1cccc(NS(=O)(=O)c2ccc(C(=O)Nc3ccccc3)cc2)c1,42*,43,15,-20,10,-18,-2,
N#C/C(=C/c1ccc(Br)o1)C(N)=S,37*,/,/,5,/,-15,0,
N#Cc1ccc(-c2ccco2)nc1SCC(=O)c1ccc(Cl)cc1,38*,14,30,8,4,12,14,
O=C1[C@H]2[C@@H](c3ccc(C(F)(F)F)cc3)N[C@]3(CCCN(Cc4ccc(F)cc4)C3=O)[C@H]2C(=O)N1Cc1ccccc1,/,-2,1,/,-1,/,/,
SMILES,HCV NS3 hel inh,TAAR1 antag,rCAG RNA binder,core dimer inh,TAAR1 ag,NS3 helicase cf,FID counter trip,others
O=C1N(CCCO)CCC12CCC(c1ccccc1)CC2 (stereo not drawn),/,/,-1,/,/,/,/,
COc1ccc(-c2cc(Cl)cc3c(=O)c4ccccc4n(C)c23)cc1F,67*,-1,1,9,4,-3,-10,
COc1ccccc1C(=O)NC1CCCCN(Cc2ccc(Cl)cc2)C1=O (stereo not drawn),/,/,2,/,/,/,/,
Cc1ccc(C(=O)NC2CCCCN(C)C2=O)c(C)c1 (stereo not drawn),/,14,1,/,0,/,/,
Cc1ccc(-c2nn(Cc3ccccc3)cc2/C=C/C(=O)O)cc1,44*,7,3,3,6,10,-9,
CCOC(=O)N1CCN(C(=O)C[C@H]2C[C@@]3(C(=O)OC)C(=C[C@H](C(C)(C)C)O[C@@H]3C)N(Cc3cccc4ccccc34)C2=O)CC1,/,/,0,/,/,/,/,
Cn1cccc1Cc1nnc(SCC(=O)Nc2cccc(F)c2)n1CCc1ccccc1,42*,17,-3,3,1,-6,-27,
CCCCN1CN2Cc3ccc(C)cc3C2CS1(=O)=O (stereo not drawn),/,/,6,/,/,/,/,
CN(C)c1ccc(N=Cc2ccco2)cc1,41*,/,/,-16,/,5,11,
CCCCC(NC(=O)Cc1c(C)c2cc3c4c(oc3cc2oc1=O)CCCC4)C(=O)O (stereo not drawn),40*,-8,30,5,0,51*,-12,
COC(=O)c1scc(C)c1NC(=O)c1ccc(Cl)cc1,-6,/,/,2,/,/,/,
CNCC(=O)Nc1c(C)n[nH]c1C,40*,-1,4,-4,0,4,15,
CC(=O)N1C[C@@H](c2c[nH]c3ccccc23)C=C[C@H]1C(=O)NS(=O)(=O)c1ccc(C)cc1,/,/,18,/,/,/,/,
O=S(=O)([N-]c1nc2ccccc2nc1-n1cc[n+](Cc2ccccc2)c1)c1ccc(Cl)cc1,37*,0,0,10,4,-2,-33,
Cc1ccc(-n2c(SCC(=O)Nc3ccc(S(=O)(=O)Nc4cc(C)nc(C)n4)cc3)nnc2-c2ccncc2)cc1,/,/,30,/,/,/,/,
O=[N+]([O-])c1ccc(-c2ccc(/C=N/Nc3nc(N4CCCCC4)nc(N4CCCCC4)n3)o2)cc1,8,-5,-3,/,10,/,/,
COc1cccc([C@@H]2NC(=O)C/C=C/[C@H](C)[C@H](c3cccc(OC)c3)NC(=O)C/C=C/[C@@H]2C)c1,/,/,6,/,/,/,/,
CC1CCc2sc3nc(NCc4ccco4)n4ncnc4c3c2C1 (stereo not drawn),39*,-18,8,7,28,-13,7,
O=C(CCCN1C(=O)/C(=C\c2cccs2)SC1=S)Nc1ccccn1,3,-4,3,-5,5,/,/,
CCC(=O)Nc1ccc(C(=O)CSc2nnc(-c3ccccc3F)n2C2CC2)cc1,52*,5,7,40,6,-6,-21,
CN(C)C(CNc1ncnc2sccc12)c1cccs1 (stereo not drawn),74*,0,1,-3,2,-13,4,
